Data set [1] concerns the target T1, Nuclear receptor subfamily 1 group I member 3 (Homo sapiens, UniProt Q14994).
T1 sequence (Q14994 whole entry): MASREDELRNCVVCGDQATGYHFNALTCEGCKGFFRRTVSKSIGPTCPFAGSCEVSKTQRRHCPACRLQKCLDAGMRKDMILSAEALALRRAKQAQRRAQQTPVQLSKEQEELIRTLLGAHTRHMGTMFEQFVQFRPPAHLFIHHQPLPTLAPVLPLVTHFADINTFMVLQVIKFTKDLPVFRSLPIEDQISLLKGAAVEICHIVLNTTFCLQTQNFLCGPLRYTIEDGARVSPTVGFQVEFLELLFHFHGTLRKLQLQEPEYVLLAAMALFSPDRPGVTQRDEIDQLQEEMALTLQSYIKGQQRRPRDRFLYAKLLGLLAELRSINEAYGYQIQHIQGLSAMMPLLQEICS
As to the kind of experiment: Agonist activity at human constitutive androstane receptor expressed in HepG2 cells co-expressing CYP2B6 incubated for 23 hrs by One-Glo luciferase reporter gene assay. It counts as cell-based. In a few lines:
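HepG2-CYP2B6-hCAR stable reporter cells, 2,500/well, attached 5 h at 37 °C/5% CO₂. Compounds in DMSO, 16 final concentrations from 6.41 pM to 92 μM (1:3 steps), with PK11195 at 0.75 μM final; final DMSO 0.46%. After 23 h, viability read by CellTiter-Fluor (ex 405/em 540 nm), then ONE-Glo luminescence (30 min, RT) in RLU.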

Data set [2] deals with T1, Nuclear receptor subfamily 1 group I member 3. As to the kind of experiment: Ratio of Emax to EC50 for human constitutive androstane receptor expressed in HepG2 cells co-expressing CYP2B6.
Data set [3] has the same target. The data set is described as follows: Agonist activity at human constitutive androstane receptor expressed in HepG2 cells co-expressing CYP2B6 at 1 uM incubated for 23 hrs by One-Glo luciferase reporter gene assay. The conditions noted are these: hepg2, 23 h. It counts as cell-based.
In data set [4] the target is T2, Nuclear receptor subfamily 1 group I member 2 (Homo sapiens, UniProt O75469).
T2 sequence (O75469 whole entry): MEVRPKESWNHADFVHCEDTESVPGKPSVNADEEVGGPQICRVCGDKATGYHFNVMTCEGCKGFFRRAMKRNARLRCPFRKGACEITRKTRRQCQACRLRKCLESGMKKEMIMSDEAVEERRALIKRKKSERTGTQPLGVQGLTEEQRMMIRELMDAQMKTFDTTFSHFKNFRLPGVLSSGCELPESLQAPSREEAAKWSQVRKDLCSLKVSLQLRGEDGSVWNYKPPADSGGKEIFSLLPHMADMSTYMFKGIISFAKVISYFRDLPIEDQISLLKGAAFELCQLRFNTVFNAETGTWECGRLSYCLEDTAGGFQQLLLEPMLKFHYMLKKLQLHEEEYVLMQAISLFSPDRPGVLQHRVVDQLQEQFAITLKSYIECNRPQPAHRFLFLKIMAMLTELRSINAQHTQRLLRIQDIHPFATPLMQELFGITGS
The data set is described as follows: Agonist activity at human PXR expressed in HepG2 cells co-expressing CYP2B6 at 1 uM incubated for 23 hrs by One-Glo luciferase reporter gene assay. The conditions noted are these: hepg2, 23 h. It is filed as cell-based.

Data set [5] addresses T1, Nuclear receptor subfamily 1 group I member 3. The data set is described as follows: Induction of constitutive - androstane receptor in human primary hepatocytes assessed as upregulation of CYP2B6 mRNA expression at 0.5 to 5 uM after 24 hrs by RT-PCR analysis. It is filed as cell-based.
The target is the same in data set [6]. As to the kind of experiment: Induction of constitutive - androstane receptor in human primary hepatocytes assessed as upregulation of CYP3A4 mRNA expression at 0.5 to 5 uM after 24 hrs by RT-PCR analysis. It is filed as cell-based.
For data set [7] the target is unchanged. As to the kind of experiment: Induction of constitutive - androstane receptor in human primary hepatocytes assessed as upregulation of CYP2B6 mRNA expression measured after 24 hrs by RT-PCR analysis. It counts as cell-based. In a few lines:
(§1)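 Primary human hepatocytes (donors HL-#131 and #133), viability >90%, 0.75×10⁶ cells/well, Matrigel overlay 0.25 mg/mL. Dosed 36 h post-seeding at 0.1, 0.5 and 1 μM (vehicle 0.1% DMSO; rifampin 10 μM reference) for 24 h. RT-PCR fold over control = 2^ΔΔCt versus GAPDH; mean ± SD, three independent experiments.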

The target is the same in data set [8]. As to the kind of experiment: Induction of constitutive androstane receptor in human primary hepatocytes assessed as upregulation of CYP3A4 mRNA expression measured after 24 hrs by RT-PCR analysis. It counts as cell-based. In a few lines: as §1
Data set [9] has the same target. The data set is described as follows: Induction of adenoviral enhanced yellow fluorescent protein tagged constitutive androstane receptor translocation from cytoplasm to nucleus in human primary hepatocytes at 1 uM measured after 8 hrs by DAPI staining based fluorescent microscopic analysis. It is filed as cell-based. In a few lines:
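Hepatocytes (60,000/well, collagen plates) infected overnight with Ad/EYFP-hCAR (3 μL/mL), then treated 8 h at 1 μM; controls 0.1% DMSO, phenobarbital 1 mM. Cells PFA-fixed and DAPI-stained; five images per well. Translocation % = cells with ≥50% nuclear overlap with EYFP-hCAR ÷ EYFP-positive cells; mean ± SD of five images.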

Data set [10] can be described thus: Lipophilicity, logP of compound. It is filed as physicochemical. The note with it: octanol/water.
Data set [11] addresses T1, Nuclear receptor subfamily 1 group I member 3. As to the kind of experiment: Induction of constitutive - androstane receptor in human primary hepatocytes assessed as upregulation of CYP2B6 protein expression measured after 72 hrs by Western blot analysis. It counts as cell-based. In a few lines:
(§2)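 Hepatocytes from donors #131 and #133, dosed 36 h after seeding at 0.1, 0.5 and 1 μM (0.1% DMSO vehicle) for 72 h. Homogenate proteins run on 4–12% SDS-PAGE and immunoblotted: anti-CYP2B6 1:200, anti-CYP3A4 1:5000, β-actin 1:50,000 loading control. HRP secondaries, ECL detection.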
On the technique in general: A western blot detects proteins with antibodies after separation by electrophoresis.

Data set [12] shares this target. The data set is described as follows: Induction of constitutive androstane receptor in human primary hepatocytes assessed as upregulation of CYP3A4 protein expression measured after 72 hrs by Western blot analysis. It is filed as cell-based. In a few lines: as §2

In turn, `Clc1ccc(-c2nc3sccn3c2CNCCc2c[nH]c3ccccc23)cc1` showed an EC50 in data set [1] of 2700 nM. Also, the Ratio in data set [2] worked out at 1.4 µM⁻¹.

Regarding `Clc1ccc(-c2nc3sccn3c2CNCCc2cccc(Cl)c2)cc1`, the EC50 in data set [1] stood at 2800 nM. In addition, in [2], the Ratio came out at 1.1 µM⁻¹.

`CN(CCc1ccc(Cl)c(Cl)c1)Cc1c(-c2ccc(Cl)cc2)nc2sccn12`: the EC50 in data set [1] stood at 1100 nM. For the same molecule, the Ratio in data set [2] is 2.1 µM⁻¹.

`Clc1ccc(-c2nc3sccn3c2CNCCc2ccc(Br)cc2)cc1` came in with an EC50 in data set [1] of 3200 nM. Besides, the Ratio in data set [2] is 1.1 µM⁻¹.

In turn, `c1ccc(CCNCc2c(-c3ccc4ccccc4c3)nc3sccn23)cc1` returned an EC50 in data set [1] of 1900 nM. Also, in data set [3], the outcome was Active. Moreover, the Ratio in [2] came to 1.9 µM⁻¹.

In [1], `Clc1ccc(-c2nc3sccn3c2CNc2ccc3ccccc3c2)cc1` displayed an EC50 of 63000 nM. Besides, in [2], the Ratio was 0.22 µM⁻¹.

In turn, `Clc1ccc(-c2nc3ncccn3c2CNCCc2ccc(Cl)c(Cl)c2)cc1` yielded an EC50 in data set [1] of 920 nM. Also, the Ratio in data set [2] came out at 3 µM⁻¹.

Turning to `Oc1ccc(CCNCc2c(-c3ccc(Cl)cc3)nc3sccn23)cc1`, it took 10000 nM to reach a half-maximal effect in data set [1] (EC50). In addition, in [2], the Ratio came out at 0.36 µM⁻¹.

On to `Clc1ccc(CCNCc2c(-c3ccc(Cl)cc3)nc3sccn23)cc1`, for which a half-maximal response in data set [1] (EC50) required 650 nM. In addition, the outcome in data set [3] and in data set [4] was Active. Moreover, in data set [2], the Ratio stood at 4.3 µM⁻¹.

In the case of `Clc1ccc(CCNCc2c(-c3ccc(Br)cc3)nc3sccn23)cc1Cl`, the EC50 in data set [1] worked out at 560 nM. In data set [2], the Ratio came out at 4.6 µM⁻¹.

Regarding `Clc1ccc(-c2nc3sccn3c2CNCCc2ccccc2)cc1`, in data set [1], the EC50 was 740 nM. In addition, the result in [3] and in data set [4] was Active. The Ratio in data set [2] turned out to be 3.9 µM⁻¹.

The molecule `Cc1cn2c(CNCCc3ccc(Cl)c(Cl)c3)c(-c3ccc(Cl)cc3)nc2s1` gave an EC50 in data set [1] of 2200 nM. In data set [2], the Ratio turned out to be 1.4 µM⁻¹.

`COc1ccc(-c2nc3sccn3c2CNCCc2ccc(Cl)c(Cl)c2)cc1`: the EC50 in data set [1] was determined as 670 nM. Moreover, in [2], the Ratio turned out to be 4.3 µM⁻¹.

As for `O=C(NCCc1ccc(Cl)c(Cl)c1)c1c(-c2ccc(Cl)cc2)nc2sccn12`, the EC50 in data set [1] worked out at 1100 nM. Besides, the Ratio in [2] turned out to be 2.4 µM⁻¹.

The molecule `Clc1ccc(-c2nc3sccn3c2CNCc2ccccc2)cc1` displayed an EC50 in [1] of 9200 nM. For the same molecule, the Ratio in data set [2] was 0.42 µM⁻¹.

Take `CCc1nc2sccn2c1CNCCc1ccc(Cl)c(Cl)c1`: in data set [1], the EC50 came to 8700 nM. Further, in data set [2], the Ratio was 0.37.

`Clc1ccc(-c2nc3occn3c2CNCCc2ccc(Cl)c(Cl)c2)cc1` yielded an EC50 in data set [1] of 1300 nM. Moreover, the Ratio in data set [2] came out at 2.3 µM⁻¹.

In data set [1], `Clc1ccc(-c2nc3sccn3c2/C=N/CCc2ccc(Cl)c(Cl)c2)cc1` returned an EC50 of 54000 nM. Further, the Activity result in data set [5] and in data set [6] was “Not Active” throughout. The Ratio in data set [2] is 0.13 µM⁻¹.

Regarding `Clc1ccc(CCNCc2c(-c3ccc4ccccc4c3)nc3sccn23)cc1Cl`, the midpoint of the response in data set [1], the EC50, lay at 1500 nM. In addition, the outcome in data set [3] and in [4] was Active. In addition, the Ratio in data set [2] came to 2.4 µM⁻¹.

As to `Fc1ccc(-c2nc3sccn3c2CNCCc2ccc(Cl)c(Cl)c2)cc1`, in [1], the EC50 was 150 nM. For the same molecule, the result in data set [3] was Active. In addition, in data set [2], the Ratio is 18 µM⁻¹.

In turn, `Clc1ccc(-c2nc3sccn3c2CNCCc2ccc(Cl)c(Cl)c2)cc1` displayed an EC50 in data set [1] of 400 nM. For the same molecule, the result in data set [3] and in data set [4] was Active. Moreover, in data set [2], the Ratio worked out at 7 µM⁻¹.

Take `FC(F)(F)c1ccc(-c2nc3sccn3c2CNCCc2ccc(Cl)c(Cl)c2)cc1`: the EC50 in data set [1] amounted to 2100 nM. In data set [2], the Ratio came to 1.7 µM⁻¹.

In [1], `N#Cc1ccc(-c2nc3sccn3c2CNCCc2ccc(Cl)c(Cl)c2)cc1` had an EC50 of 1500 nM. In data set [2], the Ratio was 1.9 µM⁻¹.

As for `Fc1ccc(CCNCc2c(-c3ccc(Cl)cc3)nc3sccn23)cc1`, in [1], a half-maximal effect (EC50) was put at 2100 nM. For the same molecule, in [2], the Ratio came out at 1.4 µM⁻¹.

With `Clc1ccc(-c2nc3sccn3c2/C=N/OCc2ccc(Cl)c(Cl)c2)cc1`, the Activity entry is “Dose-dependent effect” in data set [7]; “Active” in data set [8]; “Active” in [9]; “Active” in data set [3]; “Active” in data set [4]; “Dose-dependent effect” in data set [11]. The outcome in data set [12] was Active. Further, in [10], the logP was determined as 7.26.

On to `c1ccc2c(c1)CC(NCc1c(-c3ccc4ccccc4c3)nc3sccn13)C2`, for which, in data set [1], the EC50 amounted to 1600 nM. The result in data set [3] and in data set [4] was Active. Besides, the Ratio in data set [2] was 2.4 µM⁻¹.

Turning to `CC(C)(C)c1ccc(-c2nc3sccn3c2CNCCc2ccc(Cl)c(Cl)c2)cc1`, in data set [1], the EC50 was found to be 10000 nM. For the same molecule, the Ratio in data set [2] was 0.74 µM⁻¹.

In turn, `Cc1ccc(-c2nc3sccn3c2CNCCc2ccc(Cl)c(Cl)c2)cc1` registered a concentration for a half-maximal effect (EC50) in [1] of 440 nM. Besides, the Ratio in [2] turned out to be 6.1 µM⁻¹.

The molecule `Clc1ccc(-c2nc3sccn3c2COCCc2ccc(Cl)c(Cl)c2)cc1` displayed an EC50 in [1] of 190 nM. The outcome in data set [3] and in data set [4] was Active. Moreover, in data set [2], the Ratio worked out at 13 µM⁻¹.

For the molecule `Clc1cccc(-c2nc3sccn3c2CNCCc2ccc(Cl)c(Cl)c2)c1`, in data set [1], the EC50 came to 930 nM. For the same molecule, in [2], the Ratio amounted to 3.4 µM⁻¹.

Regarding `Clc1ccc(CCNCc2c(-c3ccccc3)nc3sccn23)cc1Cl`, in [1], the EC50 came out at 240 nM. In [3], the outcome was Active. Further, in data set [2], the Ratio came out at 12 µM⁻¹.

In turn, `Clc1ccc(-c2nc3sccn3c2CNC2Cc3ccccc3C2)cc1` came in with an EC50 in data set [1] of 460 nM. For the same molecule, the outcome in data set [3] and in data set [4] was Active. In addition, the Ratio in data set [2] turned out to be 7.4 µM⁻¹.

By EC50 is commonly meant the concentration needed to bring the measured effect to its halfway point. A lower EC50 goes with greater potency. A word on the logP: it is the decadic logarithm of the partition coefficient of the neutral form, usually between octanol and water. Lower therefore signals a more hydrophilic compound.
